Consider one molecule from ChEMBL document CHEMBL4219101, “Discovery of 18β-glycyrrhetinic acid conjugated aminobenzothiazole derivatives as Hsp90-Cdc37 interaction disruptors that inhibit cell migration and reverse drug resistance” (Bioorg Med Chem, 2018).

The viability is a per cent measure of how many cells are alive, often set against a control.

Structures are written as SMILES. Calls of active or inactive are those of the source. The calls are words filed in the database; no cut-off is given here.

For experiment [1], the system named is A549. The experiment can be described thus: Inhibition of Hsp90/Cdc37 interaction in human A549 cells assessed as downregulation of Cdc37 in immunoprecipitated HSP90 complex at 5 to 10 uM after 24 hrs by Western blot analysis. The class given is cell-based. Put shortly:
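A549 cells exposed to 5 and 10 µM for 24 h, geldanamycin 10 µM as comparator. Lysis in 20 mM Tris-HCl pH 7.4, 25 mM NaCl, 2 mM DTT, 20 mM Na2MoO4, 0.1% NP-40 and protease inhibitors. 500 µg protein immunoprecipitated overnight at 4 °C with anti-Hsp90 antibody, captured on protein G agarose, washed five times and boiled. Cdc37 and Hsp90 detected by Western blot, with input also blotted.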
A general note: In western blotting, separated proteins are transferred to a membrane and probed.

Experiment [2] relates to A549. The experiment can be described thus: Induction of apoptosis in human A549 cells assessed as increase in intracellular ROS levels after 24 hrs by FITC-DCF-DA-fluorescence based flow cytometry. The class given is functional, cell-based. Put shortly:
(§1)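 A549 cells exposed to 5 and 10 µM for 24 h, untreated cells as control. Collected, washed with ice-cold PBS and loaded with DCFH-DA in cell-free medium for 20 min at 37 °C in the dark, then washed. Fluorescence measured by flow cytometry at 485 nm excitation and 538 nm emission. Mean ± S.D. of three independent experiments.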

Experiment [3] relates to A549. The experiment in a line: Induction of apoptosis in human A549 cells assessed as late apoptotic cells at 10 uM after 24 hrs by Annexin-V FITC/propidium iodide staining based flow cytometry (reference value: 0.030%).
The target of experiment [4] is Heat shock protein HSP90 (Homo sapiens) (UniProt P07900+P08238). The experiment in a line: Inhibition of HSP90 in human A549 cells assessed as downregulation of CDK4 expression after 24 hrs by Western blot analysis. The class given is cell-based. In a few lines: (§2)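 A549 cells exposed for 24 h, with geldanamycin as comparator. Whole-cell lysates separated by SDS-PAGE and immunoblotted for the named proteins. β-actin used as reference.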

Experiment [5] has as its system A549. The experiment can be described thus: Cell cycle arrest in human A549 cells assessed as accumulation at G2 phase at 10 uM after 48 hrs by propidium iodide staining-based flow cytometry (reference value: 10.22%). The class given is functional. On the technique in general: In flow cytometry, cells or beads pass a laser one at a time.
For experiment [6], the system named is A549. The experiment in a line: Cell cycle arrest in human A549 cells assessed as accumulation at S phase after 48 hrs by propidium iodide staining-based flow cytometry. The class given is functional.
The target of experiment [7] is Heat shock protein HSP 90-beta/Hsp90 co-chaperone Cdc37 (Homo sapiens) (UniProt P08238+Q16543). The experiment in a line: Inhibition of HSP90beta/Cdc37 interaction in human A549 cells assessed as upregulation of HSP90beta expression at 5 to 10 uM after 24 hrs by Western blot analysis. The class given is cell-based. In a few lines:
as §2

In experiment [8] the test system is A549. The experiment in a line: Induction of apoptosis in human A549 cells after 24 hrs by Annexin-V FITC/propidium iodide staining based flow cytometry.
Experiment [9] concerns A549. The experiment in a line: Cell cycle arrest in human A549 cells assessed as accumulation at S phase at 5 uM after 48 hrs by propidium iodide staining-based flow cytometry (reference value: 19.62%). The class given is functional.
In experiment [10] the test system is A549. The experiment in a line: Induction of apoptosis in human A549 cells assessed as early apoptotic cells at 10 uM after 24 hrs by Annexin-V FITC/propidium iodide staining based flow cytometry (reference value: 0.080%).
The target of experiment [11] is Heat shock protein HSP 90-alpha/Hsp90 co-chaperone Cdc37 (Homo sapiens) (UniProt P07900+Q16543). The experiment in a line: Inhibition of HSP90alpha/Cdc37 interaction in human A549 cells assessed as upregulation of HSP90alpha expression at 5 to 10 uM after 24 hrs by Western blot analysis. The class given is cell-based. In a few lines: as §2
In experiment [12] the test system is A549. The experiment can be described thus: Inhibition of HSP90/Cdc37 interaction in human A549 cells assessed as suppression cellular migration at 5 to 10 uM after 24 hrs by wound healing assay. The class given is cell-based. Put shortly:
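Scratch wounds made in A549 monolayers, cells then exposed to 5 µM and 10 µM. Wound closure imaged by microscopy at 0 h and 24 h, magnification 200×.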

The subject of experiment [13] is A549. The experiment in a line: Induction of apoptosis in human A549 cells assessed as viable cells at 10 uM after 24 hrs by Annexin-V FITC/propidium iodide staining based flow cytometry (reference value: 97.6%). As to conditions: A549, 24 h.
Experiment [14] deals with A549. The experiment can be described thus: Induction of apoptosis in human A549 cells assessed as late apoptotic cells at 5 uM after 24 hrs by Annexin-V FITC/propidium iodide staining based flow cytometry (reference value: 0.030%).
Experiment [15] deals with A549. The experiment in a line: Induction of apoptosis in human A549 cells assessed as intracellular ROS levels at 5 uM after 24 hrs by FITC-DCF-DA-fluorescence based flow cytometry (reference value: 0.832%). The class given is functional. Put shortly:
as §1

Chain of Heat shock protein HSP 90-alpha/Hsp90 co-chaperone Cdc37 (Homo sapiens) (Q16543 whole entry, looked up, other chains not shown): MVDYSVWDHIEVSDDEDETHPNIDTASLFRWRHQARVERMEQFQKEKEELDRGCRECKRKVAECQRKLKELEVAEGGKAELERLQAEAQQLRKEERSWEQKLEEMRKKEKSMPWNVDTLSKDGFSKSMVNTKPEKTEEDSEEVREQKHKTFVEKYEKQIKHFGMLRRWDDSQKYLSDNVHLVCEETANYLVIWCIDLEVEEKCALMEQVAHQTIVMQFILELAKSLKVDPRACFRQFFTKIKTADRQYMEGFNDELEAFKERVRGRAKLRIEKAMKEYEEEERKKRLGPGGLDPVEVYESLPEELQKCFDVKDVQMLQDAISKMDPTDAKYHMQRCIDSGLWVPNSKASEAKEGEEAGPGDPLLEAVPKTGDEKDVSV

With `CCOC(=O)[C@@]1(C)CC[C@]2(C)CC[C@]3(C)C(=CC(=O)[C@@H]4[C@@]5(C)CC[C@H](OC(=O)CCC(=O)Nc6nc7ccc(F)cc7s6)C(C)(C)[C@@H]5CC[C@]43C)[C@@H]2C1`, the inhibition result in experiment [1], in [7], in experiment [11] and in experiment [12] was “Active” in each case. Moreover, the Activity result is “Dose-dependent effect” in [2]; 6.07% in experiment [3]; 12.51% in experiment [5]; “Dose-dependent effect” in experiment [6]; “Dose-dependent effect” in [8]; 34.09% in experiment [9]. Further, the figures for the Activity in experiment [10], in experiment [14] and in [15] were 14%, 3.84% and 13.6%, respectively. Further, in experiment [4], the inhibition entry is “Dose-dependent effect”. Further, the viability at 10 µM in [13] was 78.8%.
